Laboratory results published in PMC2743114 (Journal of immunological methods, 2009).
Blank lines part the entries; values can stand above or below the molecule they belong to.

Tests used:
[1] = tested on: mouse IgG1; experiment: Direct ELISA binding of Biotinyl PE to isotype control; details: specificity control
How it was run: (§1)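 Biotinyl PE (1μg/mL) was incubated overnight at 37°C with hCD1 dimer or mouse IgG1 isotype control. Incubation was in PBS adjusted with HCl or NaOH to pH 4–10, in plates coated with anti-mouse IgG Fc antibody. A well without biotinylated PE at pH 7 served as background. Assays were run in triplicate.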

[2] = target: T1, hCD1c dimer (Homo sapiens, UniProt P29017); experiment: Direct ELISA binding of Biotinyl PE without competitor; details: pH 4–10 tested, Biotinyl PE 1μg/mL, overnight 37°C, no competitor
T1 sequence (P29017 18-302 limits assumed): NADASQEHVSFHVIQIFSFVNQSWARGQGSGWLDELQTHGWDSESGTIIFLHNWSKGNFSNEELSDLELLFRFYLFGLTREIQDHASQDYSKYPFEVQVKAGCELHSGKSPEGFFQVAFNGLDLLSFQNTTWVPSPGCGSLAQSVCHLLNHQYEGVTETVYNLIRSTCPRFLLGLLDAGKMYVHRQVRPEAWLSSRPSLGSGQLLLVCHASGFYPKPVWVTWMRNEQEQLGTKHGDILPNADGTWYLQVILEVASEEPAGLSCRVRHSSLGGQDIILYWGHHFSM
How it was run: as §1

[3] = target: T2, hCD1d dimer (Homo sapiens, UniProt P15813); experiment: Direct ELISA binding of Biotinyl PE without competitor; details: Biotinyl PE 1μg/mL
T2 sequence (P15813 20-301 limits assumed): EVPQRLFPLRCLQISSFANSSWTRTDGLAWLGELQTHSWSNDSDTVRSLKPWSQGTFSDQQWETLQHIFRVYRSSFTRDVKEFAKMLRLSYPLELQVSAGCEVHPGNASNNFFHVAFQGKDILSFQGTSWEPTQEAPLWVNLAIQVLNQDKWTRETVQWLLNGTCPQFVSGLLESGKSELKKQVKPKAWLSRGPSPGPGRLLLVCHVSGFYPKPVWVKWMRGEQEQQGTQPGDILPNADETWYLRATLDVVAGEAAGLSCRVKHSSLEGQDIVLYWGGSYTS

[4] = target: T3, hCD1b dimer (Homo sapiens, UniProt P29016); experiment: Direct ELISA binding of Biotinyl PE without competitor; details: pH 4–10 tested, Biotinyl PE 1μg/mL, overnight 37°C, no competitor
How it was run: as §1

[5] = target: T1, hCD1c dimer; experiment: Competitive ELISA assay; type: binding
How it was run: (§2)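 Dimers are hCD1 α1–α3 fused to mouse IgG with β2m, expressed in J558L cells and purified on Protein G. Plates were coated overnight at 4°C with goat anti-mouse IgG Fc (10μg/mL, pH 9.6), then blocked 1 h. Dimer (5μg/mL), competitor lipid and Biotinyl PE (2μg/mL) in PBS were incubated overnight at 37°C and detected with HRP-avidin. Assays were run in triplicate. Ki = IC50/(1+[B-PE]/Kd), with Kd fitted from competitor-free Biotinyl PE titration.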

[6] = target: T2, hCD1d dimer; experiment: Competitive ELISA assay; type: binding
How it was run: as §2

[7] = target: T3, hCD1b dimer; experiment: Competitive ELISA assay; type: binding
How it was run: as §2

T3 sequence (P29016 18-303 limits assumed): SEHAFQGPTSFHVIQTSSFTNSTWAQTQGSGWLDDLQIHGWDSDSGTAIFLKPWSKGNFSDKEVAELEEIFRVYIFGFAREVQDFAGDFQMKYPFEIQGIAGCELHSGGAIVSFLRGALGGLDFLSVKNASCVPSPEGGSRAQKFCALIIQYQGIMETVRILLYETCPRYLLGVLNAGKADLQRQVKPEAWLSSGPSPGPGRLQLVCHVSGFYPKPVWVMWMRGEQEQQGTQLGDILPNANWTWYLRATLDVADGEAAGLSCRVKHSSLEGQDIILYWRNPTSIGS

binding to mouse IgG1 (isotype control) [1]: failed to bind
optimal pH for binding to CD1c [2]: 4-5
time to reach a peak level of binding to hCD1d ([3]; 37°C, optimal condition): 8 h
optimal pH for binding to CD1d ([3]; pH 4–10 tested, overnight 37°C, no competitor): 5-7
optimal pH for binding to CD1b [4]: 4-5
Molecule: CCCCCCCC/C=C\CCCCCCCC(=O)OC[C@H](COP(=O)(O)OCCNC(=O)CCCC[C@@H]1SC[C@@H]2NC(=O)N[C@@H]21)OC(=O)CCCCCCC/C=C\CCCCCCCC [Biotinyl PE, 1,2-Dioleoyl-sn-Glycero-3-Phosphoethanolamine-N-(Biotinyl)]

Ki [5]: 1370 nM
Ki [6]: 97 nM
Ki [7]: 2840 nM
Molecule: CCCCCCCCCCCCCCCCCCCCCCCCCC(=O)N[C@@H](CO[C@H]1O[C@H](CO)[C@H](O)[C@H](O)[C@H]1O)[C@H](O)[C@H](O)CCCCCCCCCCCCCC [α-GalCer, α-galactosylceramide]

Molecule: Mycolic acid
binding to CD1b (inhibition of Biotinyl PE binding), in words ([7]; competitive ELISA): unable to detect the binding
